Our source for the viability and inhibition values is ChEMBL document CHEMBL3272068, “Synthesis and biological activities of some N4-substituted 4-aminopyrazolo(3,4-d)pyrimidines” (J Med Chem, 1976).

Series [1] is described as follows: Antiproliferative activity against human RPMI6410 cells assessed as cell viability at 0.1 mM after 72 hrs by trypan blue dye based hemocytometer analysis relative to control. It counts as functional. The settings on record: RPMI 6410, 72 h, read-out: Activity. The essentials: (§1)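 Nc 37 (normal donor buffy coat), RPMI 6410 (myeloblastic leukemia) and murine L1210 cells. Compound dissolved in Me2SO, held at 37° overnight for sterilization, diluted in RPMI 1640 + 10% fetal calf serum to final 10⁻⁴ M with 0.5% Me2SO. Unagitated tubes seeded at 2–5 × 10⁵ cells/ml from log-phase stocks. Trypan blue (0.05%) hemocytometer counts every 24 h. Viable density versus control at 72 h banded into rating categories.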

A further series relates to L1210. Description: Antiproliferative activity against mouse L1210 cells assessed as cell viability at 0.1 mM after 72 hrs by trypan blue dye based hemocytometer analysis relative to control. In kind it is functional. The settings on record: L1210, 72 h, read-out: Activity. The essentials:
as §1

The nature of series [2]: Antiproliferative activity against human Nc37 cells assessed as cell viability at 0.1 mM after 72 hrs by trypan blue dye based hemocytometer analysis relative to control. Set-up: species or system NC-37. The settings on record: read-out: Activity. In a few lines:
as §1

A short description of series [3]: Antiproliferative activity against human RPMI6410 cells assessed as growth inhibition at 0.1 mM. In kind it is functional. The settings on record: RPMI 6410. The essentials:
as §1

As a reminder, the inhibition is the share of the control response that was lost under treatment.

Regarding `CC(C)CCNc1ncnc2[nH]ncc12`, the viability at 100 µM in series [1] worked out at 30%; in the series with L1210, 0%. For the same molecule, in series [2], the viability at 72 h, 100 µM was 0%.

As for `O=C(Nc1cccc(Cl)c1)Nc1ncnc2[nH]ncc12`, the viability at 100 µM (in series [1]; with L1210) was 0% each time. Moreover, the viability at 72 h, 100 µM in series [2] turned out to be 0%.

For the molecule `O=C(Nc1ccccc1Cl)Nc1ncnc2[nH]ncc12`, the figures for the viability at 100 µM (in series [1]; with L1210) were 80% and 60%, respectively. Moreover, in series [2], the viability at 72 h, 100 µM was 90%.

For `CCCCNC(=O)Nc1ncnc2[nH]cnc12`, the inhibition at 100 µM in series [3] was determined as 70%.

Regarding `O=C(Nc1ccc(Cl)cc1)Nc1ncnc2[nH]ncc12`, the viability at 100 µM (in series [1]; with L1210) was 30% throughout. Also, the viability at 72 h, 100 µM in series [2] worked out at 30%.

Consider `O=C(Nc1ccccc1F)Nc1ncnc2[nH]ncc12`, for which the viability at 100 µM (in series [1]; with L1210) was 60% throughout. Moreover, the viability at 72 h, 100 µM in series [2] turned out to be 90%.

Turning to `CC(C)NC(=O)Nc1ncnc2[nH]ncc12`, the viability at 100 µM (in series [1]; with L1210) was 80% each time. In series [2], the viability at 72 h, 100 µM is 30%.

Turning to `C=CCNC(=O)Nc1ncnc2[nH]ncc12`, the viability at 100 µM turned out to be 90% in series [1] and 0% in the series with L1210. Also, in series [2], the viability at 72 h, 100 µM was determined as 30%.

With `CC(C)Nc1ncnc2[nH]ncc12`, the viability at 100 µM in series [1] was determined as 60%; with L1210, 90%. Also, the viability at 72 h, 100 µM in series [2] came to 30%.

For the molecule `O=C(Nc1ccccc1)Nc1ncnc2[nH]ncc12`, the figures for the viability at 100 µM (in series [1]; with L1210) were 30% and 60%, respectively. Moreover, the viability at 72 h, 100 µM in series [2] was 90%.

`CC(C)CNC(=O)Nc1ncnc2[nH]ncc12`: the viability at 100 µM (in series [1]; in the series with L1210) was 60% each time. Moreover, the viability at 72 h, 100 µM in series [2] stood at 60%.

With `CCOCCNC(=O)Nc1ncnc2[nH]ncc12`, the viability at 100 µM is 30% in series [1] and 80% with L1210. In series [2], the viability at 72 h, 100 µM is 80%.

Take `CC(C)CCNC(=O)Nc1ncnc2[nH]ncc12`: the viability at 100 µM (in series [1]; in the series with L1210) was 60% throughout. In addition, in series [2], the viability at 72 h, 100 µM was found to be 60%.

`CCNc1ncnc2[nH]ncc12`: the viability at 100 µM in series [1] was 90%; in the series on L1210 it was 60%. In series [2], the viability at 72 h, 100 µM came to 90%.

For `O=C(Nc1ncnc2[nH]ncc12)NC12CC3CC(CC(C3)C1)C2`, the viability at 100 µM in series [1] stood at 30%; with L1210 it was 0%. The viability at 72 h, 100 µM in series [2] came to 30%.

In the case of `CCCCCNC(=O)Nc1ncnc2[nH]cnc12`, in series [3], the inhibition at 100 µM came out at 70%.

As to `O=C(NCCCc1ccccc1)Nc1ncnc2[nH]ncc12`, the viability at 100 µM (in series [1]; in the series with L1210) was 60% throughout. In addition, in series [2], the viability at 72 h, 100 µM worked out at 30%.

Turning to `C[C@@H](O)[C@H](NC(=O)Nc1ncnc2[nH]ncc12)C(=O)O`, the viability at 100 µM (in series [1]; in the series on L1210) was 30% each time. Also, the viability at 72 h, 100 µM in series [2] amounted to 30%.

For `CCCCNC(=O)Nc1ncnc2[nH]ncc12`, the viability at 100 µM in series [1] turned out to be 80%; with L1210 it was 60%. Also, in series [2], the viability at 72 h, 100 µM came to 80%.

With `O=C(NCCCCc1ccccc1)Nc1ncnc2[nH]ncc12`, the viability at 100 µM in series [1] came to 80%; in the series on L1210 it was 30%. Further, the viability at 72 h, 100 µM in series [2] was 60%.

Take `C#CCNC(=O)Nc1ncnc2[nH]ncc12`: the viability at 100 µM in series [1] amounted to 30%; in the series with L1210, 60%. The viability at 72 h, 100 µM in series [2] is 90%.

As to `CC(C)(C)NC(=O)Nc1ncnc2[nH]ncc12`, the results for the viability at 100 µM (in series [1]; with L1210) were 60% and 30%, respectively. Moreover, the viability at 72 h, 100 µM in series [2] stood at 60%.

Take `CCCCCCCCNC(=O)Nc1ncnc2[nH]ncc12`: the viability at 100 µM (in series [1]; in the series on L1210) was 0% each time. Moreover, the viability at 72 h, 100 µM in series [2] came out at 0%.

Consider `O=C(O)CNC(=O)Nc1ncnc2[nH]ncc12`, for which the values for the viability at 100 µM (in series [1]; with L1210) were 60% and 80%, respectively. Further, in series [2], the viability at 72 h, 100 µM amounted to 90%.

As for `CCCCCNC(=O)Nc1ncnc2[nH]ncc12`, the viability at 100 µM (in series [1]; in the series with L1210) was 30% in each case. Also, the viability at 72 h, 100 µM in series [2] is 0%.

With `C=CCNc1ncnc2[nH]ncc12`, the viability at 100 µM was determined as 30% in series [1] and 60% in the series on L1210. For the same molecule, the viability at 72 h, 100 µM in series [2] was determined as 60%.

On to `CC(C)(C)CNC(=O)Nc1ncnc2[nH]ncc12`, for which the values for the viability at 100 µM (in series [1]; with L1210) were 60% and 30%, respectively. Further, the viability at 72 h, 100 µM in series [2] amounted to 60%.

`c1ccc(CNc2ncnc3[nH]ncc23)cc1`: the viability at 100 µM in series [1] stood at 30%; with L1210 it was 0%. Also, in series [2], the viability at 72 h, 100 µM was found to be 30%.

`CC(C)CCNC(=O)Nc1ncnc2[nH]cnc12`: the inhibition at 100 µM in series [3] is 70%.
